Test results reported in ChEMBL document CHEMBL4229530, “5-Adamantan thiadiazole-based thiazolidinones as antimicrobial agents. Design, synthesis, molecular docking and evaluation” (2018).
Converted amounts (≈) assume the structure as drawn.

Assays:
[1] = tested on: Staphylococcus aureus; test: Antibacterial activity against Staphylococcus aureus ATCC 6538 after 24 hrs by INT dye based microdilution assay; type: functional; conditions: ATCC 6538, 24 h
In short: (§1)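 Broth microdilution in tryptic soy broth: overnight bacterial culture adjusted to 1×10^5 CFU/mL, 1.0×10^4 CFU per well; compounds dissolved in 5% DMSO, tested at 0.001-1.0 mg/ml; 24 h at 37°C. Streptomycin and ampicillin as positive controls, 5% DMSO as negative control; duplicate, repeated three times.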

[2] = tested on: Bacillus cereus; test: Antibacterial activity against Bacillus cereus after 24 hrs by INT dye based microdilution assay; type: functional; in short: as §1
[3] = tested on: Listeria monocytogenes; test: Antibacterial activity against Listeria monocytogenes NCTC 7973 after 24 hrs by INT dye based microdilution assay; type: functional; conditions: NCTC 7973, 24 h; in short: as §1
[4] = tested on: Micrococcus flavus; test: Antibacterial activity against Micrococcus flavus ATCC 10240 after 24 hrs by INT dye based microdilution assay; type: functional; conditions: ATCC 10240, 24 h; in short: as §1
[5] = tested on: Salmonella typhimurium; test: Antibacterial activity against Salmonella typhimurium ATCC 13311 after 24 hrs by INT dye based microdilution assay; type: functional, Salmonella enterica subsp. enterica serovar Typhimurium; conditions: Salmonella enterica, ATCC 13311, 24 h; in short: as §1
[6] = tested on: Enterobacter cloacae; test: Antibacterial activity against Enterobacter cloacae after 24 hrs by INT dye based microdilution assay; type: functional; in short: as §1
[7] = tested on: Pseudomonas aeruginosa; test: Antibacterial activity against Pseudomonas aeruginosa ATCC 27853 after 24 hrs by INT dye based microdilution assay; type: functional; conditions: ATCC 27853, 24 h; in short: as §1
[8] = tested on: Escherichia coli; test: Antibacterial activity against Escherichia coli ATCC 35210 after 24 hrs by INT dye based microdilution assay; type: functional; conditions: ATCC 35210, 24 h; in short: as §1
[9] = tested on: Aspergillus fumigatus; test: Antifungal activity against Aspergillus fumigatus isolate 1022 after 72 hrs by serial dilution assay; type: functional; conditions: isolate 1022, 72 h
In short: (§2)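 Modified microdilution: fungal spores washed off malt agar with sterile 0.85% saline plus 0.1% Tween 80, adjusted to about 1.0×10^5 per 100 µL well. Compounds in 5% DMSO (0.001-1.0 mg/ml) in malt broth; 72 h at 28°C on rotary shaker (160 rpm). MIC is lowest concentration without visible growth under binocular microscope. Bifonazole and ketoconazole controls (1-3500 µg/mL); three independent experiments in duplicate.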

[10] = tested on: Aspergillus versicolor; test: Antifungal activity against Aspergillus versicolor ATCC 11730 after 72 hrs by serial dilution assay; type: functional; conditions: ATCC 11730, 72 h; in short: as §2
[11] = tested on: Aspergillus ochraceus; test: Antifungal activity against Aspergillus ochraceus ATCC 12066 after 72 hrs by serial dilution assay; type: functional; conditions: ATCC 12066, 72 h; in short: as §2
[12] = tested on: Aspergillus niger; test: Antifungal activity against Aspergillus niger ATCC 6275 after 72 hrs by serial dilution assay; type: functional; conditions: ATCC 6275, 72 h; in short: as §2
[13] = tested on: Trichoderma viride; test: Antifungal activity against Trichoderma viride IAM 5061 after 72 hrs by serial dilution assay; type: functional; conditions: IAM 5061, 72 h; in short: as §2
[14] = tested on: Talaromyces funiculosus; test: Antifungal activity against Penicillium funiculosum ATCC 36839 after 72 hrs by serial dilution assay; type: functional; conditions: ATCC 36839, 72 h; in short: as §2
[15] = tested on: Penicillium ochrochloron; test: Antifungal activity against Penicillium ochrochloron ATCC 9112 after 72 hrs by serial dilution assay; type: functional; conditions: ATCC 9112, 72 h; in short: as §2
[16] = tested on: Penicillium verrucosum; test: Antifungal activity against Penicillium cyclopium var verucosum after 72 hrs by serial dilution assay; type: functional; in short: as §2
[17] = tested on: Staphylococcus aureus; test: Antibacterial activity against methicillin-resistant Staphylococcus aureus after 24 hrs by INT dye based microdilution assay; type: functional
In short: (§3)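 Broth microdilution in tryptic soy broth. Overnight culture adjusted to 1×10^5 CFU/mL, giving 1.0×10^4 CFU per well. Compounds dissolved in 5% DMSO and tested at 0.001-1.0 mg/ml. Plates incubated 24 h at 37°C. INT (0.2 mg/mL) then added, with 30 min at 37°C. Duplicate, repeated three times.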

[18] = tested on: Pseudomonas aeruginosa; test: Antibacterial activity against drug-resistant Pseudomonas aeruginosa after 24 hrs by INT dye based microdilution assay; type: functional; in short: as §3
[19] = tested on: Escherichia coli; test: Antibacterial activity against drug-resistant Escherichia coli after 24 hrs by INT dye based microdilution assay; type: functional; in short: as §3

| SMILES | MIC [1] | MIC [2] | MIC [3] | MIC [4] | MIC [5] | MIC [6] | MIC [7] | MIC [8] | MIC [9] | MIC [10] | MIC [11] | MIC [12] | MIC [13] | MIC [14] | MIC [15] | MIC [16] | MIC [17] | MIC [18] | MIC [19] |
| --- | --- | --- | --- | --- | --- | --- | --- | --- | --- | --- | --- | --- | --- | --- | --- | --- | --- | --- | --- |
| O=C1N/C(=N\c2nnc(C34CC5CC(CC(C5)C3)C4)s2)S/C1=C/c1ccc([N+](=O)[O-])cc1 | 0.0165 µM (≈ 0.00772 µg/mL) | 16.5 µM (≈ 7.72 µg/mL) | 33 µM (≈ 15.4 µg/mL) | 22 µM (≈ 10.3 µg/mL) | 16.5 µM (≈ 7.72 µg/mL) | 18 µM (≈ 8.42 µg/mL) | 22 µM (≈ 10.3 µg/mL) | 0.022 µM (≈ 0.0103 µg/mL) | 8 µM (≈ 3.74 µg/mL) | 8 µM (≈ 3.74 µg/mL) | 12.3 µM (≈ 5.75 µg/mL) | 16.5 µM (≈ 7.72 µg/mL) | 6 µM (≈ 2.81 µg/mL) | 12.3 µM (≈ 5.75 µg/mL) | 8 µM (≈ 3.74 µg/mL) | 0.0165 µM (≈ 0.00772 µg/mL) | 0.008 µM (≈ 0.00374 µg/mL) | 8 µM (≈ 3.74 µg/mL) | 0.006 µM (≈ 0.00281 µg/mL) |
| O=C1N/C(=N\c2nnc(C34CC5CC(CC(C5)C3)C4)s2)S/C1=C/c1ccccc1 | 0.0473 µM (≈ 0.02 µg/mL) | 94.7 µM (≈ 40 µg/mL) | 94.7 µM (≈ 40 µg/mL) | 94.7 µM (≈ 40 µg/mL) | 23.6 µM (≈ 9.97 µg/mL) | 94.7 µM (≈ 40 µg/mL) | 94.7 µM (≈ 40 µg/mL) | 0.0947 µM (≈ 0.04 µg/mL) | 47.5 µM (≈ 20.1 µg/mL) | 95 µM (≈ 40.1 µg/mL) | 47.5 µM (≈ 20.1 µg/mL) | 95 µM (≈ 40.1 µg/mL) | 47.5 µM (≈ 20.1 µg/mL) | 47.5 µM (≈ 20.1 µg/mL) | 47.5 µM (≈ 20.1 µg/mL) | 0.095 µM (≈ 0.0401 µg/mL) | 0.0473 µM (≈ 0.02 µg/mL) | 47.3 µM (≈ 20 µg/mL) | 0.0236 µM (≈ 0.00997 µg/mL) |
| O=C1N/C(=N\c2nnc(C34CC5CC(CC(C5)C3)C4)s2)S/C1=C/c1c(F)cccc1F | 0.0436 µM (≈ 0.02 µg/mL) | 43.6 µM (≈ 20 µg/mL) | 21.8 µM (≈ 10 µg/mL) | 43.6 µM (≈ 20 µg/mL) | 43.6 µM (≈ 20 µg/mL) | 21.8 µM (≈ 10 µg/mL) | 43.6 µM (≈ 20 µg/mL) | 0.0436 µM (≈ 0.02 µg/mL) | 393 µM (≈ 180 µg/mL) | 393 µM (≈ 180 µg/mL) | 393 µM (≈ 180 µg/mL) | 393 µM (≈ 180 µg/mL) | 393 µM (≈ 180 µg/mL) | 393 µM (≈ 180 µg/mL) | 393 µM (≈ 180 µg/mL) | 0.393 µM (≈ 0.18 µg/mL) | 0.393 µM (≈ 0.18 µg/mL) | 393 µM (≈ 180 µg/mL) | 0.393 µM (≈ 0.18 µg/mL) |
| CN(C)c1ccc(/C=C2/S/C(=N/c3nnc(C45CC6CC(CC(C6)C4)C5)s3)NC2=O)cc1 | 0.139 µM (≈ 0.0648 µg/mL) | 139 µM (≈ 64.8 µg/mL) | 69.5 µM (≈ 32.4 µg/mL) | 139 µM (≈ 64.8 µg/mL) | 69.5 µM (≈ 32.4 µg/mL) | 139 µM (≈ 64.8 µg/mL) | 69.5 µM (≈ 32.4 µg/mL) | 0.139 µM (≈ 0.0648 µg/mL) | 301 µM (≈ 140 µg/mL) | 150 µM (≈ 69.8 µg/mL) | 150 µM (≈ 69.8 µg/mL) | 150 µM (≈ 69.8 µg/mL) | 301 µM (≈ 140 µg/mL) | 150 µM (≈ 69.8 µg/mL) | 150 µM (≈ 69.8 µg/mL) | 0.301 µM (≈ 0.14 µg/mL) | 0.15 µM (≈ 0.0701 µg/mL) | 150 µM (≈ 70.1 µg/mL) | 0.0751 µM (≈ 0.035 µg/mL) |
| O=C1N/C(=N\c2nnc(C34CC5CC(CC(C5)C3)C4)s2)S/C1=C/c1ccccc1[N+](=O)[O-] | 0.0322 µM (≈ 0.0151 µg/mL) | 32.2 µM (≈ 15.1 µg/mL) | 32.2 µM (≈ 15.1 µg/mL) | 32.2 µM (≈ 15.1 µg/mL) | 32.2 µM (≈ 15.1 µg/mL) | 32.2 µM (≈ 15.1 µg/mL) | 32.2 µM (≈ 15.1 µg/mL) | 0.0322 µM (≈ 0.0151 µg/mL) | 321 µM (≈ 150 µg/mL) | 321 µM (≈ 150 µg/mL) | 321 µM (≈ 150 µg/mL) | 482 µM (≈ 225 µg/mL) | 321 µM (≈ 150 µg/mL) | 482 µM (≈ 225 µg/mL) | 321 µM (≈ 150 µg/mL) | 0.321 µM (≈ 0.15 µg/mL) | 0.175 µM (≈ 0.0818 µg/mL) | 175 µM (≈ 81.8 µg/mL) | 0.175 µM (≈ 0.0818 µg/mL) |
| O=C1N/C(=N\c2nnc(C34CC5CC(CC(C5)C3)C4)s2)S/C1=C/c1ccc(Cl)cc1Cl | 0.0203 µM (≈ 0.00998 µg/mL) | 163 µM (≈ 80.1 µg/mL) | 163 µM (≈ 80.1 µg/mL) | 163 µM (≈ 80.1 µg/mL) | 81.5 µM (≈ 40.1 µg/mL) | 163 µM (≈ 80.1 µg/mL) | 163 µM (≈ 80.1 µg/mL) | 0.163 µM (≈ 0.0801 µg/mL) | 81.4 µM (≈ 40 µg/mL) | 163 µM (≈ 80.1 µg/mL) | 81.4 µM (≈ 40 µg/mL) | 81.4 µM (≈ 40 µg/mL) | 81.4 µM (≈ 40 µg/mL) | 163 µM (≈ 80.1 µg/mL) | 163 µM (≈ 80.1 µg/mL) | 0.0814 µM (≈ 0.04 µg/mL) | 0.0814 µM (≈ 0.04 µg/mL) | 163 µM (≈ 80 µg/mL) | 0.0203 µM (≈ 0.00998 µg/mL) |
